# Screening results deposited in PubChem BioAssay by The Scripps Research Institute Molecular Screening Center.
# In the library only some 4.5% were active in any assay of this set; here they are far more common.
# OX1R antag-1 = OX1R (human) antagonism; OX1R-expressing cells, FRET antagonist read-out; inhibition, % at 6.6 µM; actives 1.8% (n = 330,000); AID 485270; in the data active = inhibition mostly above about 38%, no sharp cut-off; inactive = mostly below about 40%
# Target sequence (O43613 whole entry, looked up): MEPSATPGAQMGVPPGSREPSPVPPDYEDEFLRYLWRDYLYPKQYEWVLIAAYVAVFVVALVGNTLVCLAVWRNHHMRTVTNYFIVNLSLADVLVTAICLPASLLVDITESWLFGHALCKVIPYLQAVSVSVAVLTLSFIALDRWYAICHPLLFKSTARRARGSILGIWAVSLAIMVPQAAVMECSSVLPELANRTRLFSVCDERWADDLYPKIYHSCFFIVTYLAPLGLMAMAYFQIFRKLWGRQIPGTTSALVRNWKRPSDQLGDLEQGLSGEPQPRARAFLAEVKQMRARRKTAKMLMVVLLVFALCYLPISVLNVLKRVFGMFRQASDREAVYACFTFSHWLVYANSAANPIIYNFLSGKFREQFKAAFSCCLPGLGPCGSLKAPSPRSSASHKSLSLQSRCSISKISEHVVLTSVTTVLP
# TAAR1 agonist = human TAAR1 agonism | Q96RJ0 | CHO RD-HGA16 TAAR1, Fluo-8 calcium fluorescence; vehicle wells 0%, saturating PEA agonist 100% | activation, % at 3 µM | actives 0.99% (n = 360,000);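 active = activation above the mean activation of all test compounds in the run plus 3 SD, cut at about 38% in these data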
#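 Signal – calcium-sensitive Fluo-8 signal, excitation 470-495, emission 515-575 nm · System – RD-HGA16 (CHO) cells co-expressing Gα16 and hTAAR1 · Incubation – 17-24 h seeding, 75 min 37 °C dye, 30 min RT · Compound dosing – 3 µM single concentration · Repeats – no replicates (n 1)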
# CHO parental Ca = signal in parental CHO cells, OX1R antagonist counter-screen; parental CHO-K1, ATP-induced calcium, Fluo-8 fluorescence; inhibition, % at 5.6 µM; actives 0.63% (n = 330,000); AID 463079;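 active = inhibition above that plate's mean sample inhibition plus 3 SD, cut at about 26% in these data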
#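 Assay system – parental CHO cells · Reagent – ATP stimulus · Detection – intracellular calcium via Fluo-8 no-wash fluorescent dye · Evaluation – percent inhibition of ATP-evoked calcium rise, normalized to controls · Controls – ATP wells versus no-ATP DMSO wells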
# OX1R antag-2 = antagonists of human orexin 1 receptor. O43613. actives 0.43% (n = 330,000). CHO/OX1R cells, Fluo-8 calcium fluorescence, orexin A. inhibition, % at 5 µM;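 active = inhibition above its plate's threshold, mean inhibition of all tested compounds on the plate plus 3 SD, cut at about 37% in these data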
# TAAR1 antagonist = antagonists of human TAAR1 | inhibition, % at 3 µM | actives 1.5% (n = 360,000) | AID 624466 | Q96RJ0 | CHO RD-HGA16 TAAR1, Fluo-8 calcium fluorescence, antagonist;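 active = inhibition above a per-plate cutoff, the mean inhibition of test compounds on that plate plus 3 SD, cut at about 49% in these data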
#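 Test system – hTAAR1-expressing CHO RD-HGA16 cells, Gα16-coupled · Reagent – β-PEA at EC80 concentration, post-compound challenge · Compound dosing – 3 µM, single point · Timing – 140 s kinetic read after compound, 140 s after agonist · Detection – Fluo-8 intracellular calcium dye fluorescence, real-time kinetic reads · Control set – DMSO and EC80 PEA controls · Repeats – n of 1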
# GPR7 antagonist = blocks human GPR7 receptor signaling; GPR7-expressing cells, fluorescence antagonist assay; inhibition, % at 4.4 µM; actives 1.1% (n = 290,000); AID 1861; in the data active = inhibition above about 16%, passing the limit was not always enough;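 note: cells stimulated with the agonist NPW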
# OX1R HTRF conf = confirmation of human orexin 1 receptor antagonists, HTRF format | shares compounds with OX1R antag-1 | OX1R-expressing cells, HTRF antagonist assay | inhibition, % at 6.6 µM | actives 49% (n = 1,800); in the data active = inhibition above about 55%;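 note: CHO cells expressing OX1R stimulated with orexin A at about EC80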
# CHO-K1 HTRF = counter-screen for OX1R antagonists: effect in parental CHO-K1 cells. shares compounds with OX1R antag-1. HTRF counterscreen. inhibition, % at 6.6 µM. actives 48% (n = 1,800). AID 493232; in the data active = inhibition above about 17%
# Numbers stand for hits; n = inactive; x = no result shown.
SMILES,OX1R antag-1,TAAR1 agonist,CHO parental Ca,OX1R antag-2,TAAR1 antagonist,GPR7 antagonist,OX1R HTRF conf,CHO-K1 HTRF
CCn1c(SCC(=O)Nc2ccccc2OC)nc(O)cc1=O,n,n,n,n,n,n,x,x
COc1ccc(/C=C/C(=O)O/N=C(\N)c2ccccc2)cc1OC,81,n,n,n,n,n,n,n
O=C(O)c1cccc2c1C(=O)c1ccccc1C2=O,85,n,n,n,n,n,64,110
CCCCCCC(=O)NNC(=O)c1c(O)c2ccccc2n(CC)c1=O,n,n,n,n,n,n,x,x
COc1cccc(-c2nnc(SCC(=O)Nc3ccc4c(c3)OCCO4)n2Cc2ccco2)c1,78,n,n,n,n,n,n,n
CCOC(=O)N(C)[C@H]1C[C@H]2c3cc(-c4ccccc4C)ccc3CCN2C[C@H]1[C@H](C)O,x,n,x,x,n,x,x,x
CCN1C(=O)C(c2ccc(O)cc2)(c2ccc(O)cc2)c2ccccc21,n,n,n,n,n,n,x,x
O=C(c1ccccc1)N1CCOC(O)(c2ccccc2)C1c1ccccc1 (stereo not drawn),x,n,x,x,n,x,x,x
CCOc1ccccc1N1CCN(C(=O)c2ccncc2)CC1,n,n,n,n,n,n,x,x
COc1ccc(CN2C(=O)C(CC(C)C)Nc3ncnc(N4CCOCC4)c32)cc1 (stereo not drawn),n,n,n,n,n,x,x,x
O=C1c2ccccc2C(=O)c2c1cccc2N1CCOCC1,81,n,n,n,n,n,n,34
COCCn1c(SCC(=O)Nc2nc3ccccc3s2)nnc1-c1ccoc1C,81,n,n,n,n,n,n,n
Cc1nnc(N/N=C\c2ccc(-c3cccc(C(=O)O)c3)o2)n1N,115,n,n,n,n,n,n,33
COc1ccc2c3c(cccc13)OC2=O,n,n,n,n,n,n,x,x
CCN(CC)CCNC1=CC(=O)OC12CCCCC2,n,n,n,n,n,n,x,x
CCC(=O)N1CCC(C)(C(=O)Nc2ccc(OC)c(OC)c2)C1 (stereo not drawn),x,n,x,x,n,x,x,x
CN(C)C(CNC(=O)c1cc2ccccc2oc1=O)c1ccccc1 (stereo not drawn),92,n,n,n,n,n,n,43
Cc1ccc(C(=O)c2c(C)oc3c2C(=O)C(=O)c2ccccc2-3)cc1,135,x,n,n,x,n,70,27
COc1cccc(-c2nn(C)c3sc(C(=O)N4CCN(c5ccccn5)CC4)cc23)c1,78,x,n,n,x,n,n,n
Cc1cc(NC(=O)c2cc3ccccc3o2)ccc1NC(=O)c1ccccc1,n,n,n,n,n,n,x,x
CCn1c2c(n(C(C)=O)c1=O)C[C@@H](c1ccccc1)[C@@H](C)[C@@H](C(=O)N1CCCC1)C2,x,n,x,x,n,x,x,x
CN(C)CCCN(C(=O)c1ccc2c(c1)CCCC2)c1nc2ccc(F)cc2s1,n,n,n,n,n,n,x,x
O=C(Nc1nc2nc(-c3ccccc3)cc(-c3ccccc3)n2n1)c1ccco1,80,n,n,n,n,n,n,n
O=c1oc2ccccc2cc1-c1cn2ccccc2n1,95,n,n,n,n,n,72,20
O=C(C1CCCN(S(=O)(=O)c2ccccc2[N+](=O)[O-])C1)N1CCCC1 (stereo not drawn),122,n,n,n,n,n,n,n
SMILES,OX1R antag-1,TAAR1 agonist,CHO parental Ca,OX1R antag-2,TAAR1 antagonist,GPR7 antagonist,OX1R HTRF conf,CHO-K1 HTRF
O=C(O)CN1C(=O)/C(=C\c2cc([N+](=O)[O-])ccc2OCc2ccccc2Cl)SC1=S,n,n,n,n,n,n,x,x
N#C/C(=C\c1c(Oc2ccccc2F)nc2ccccn2c1=O)C(=O)NC1CCS(=O)(=O)C1 (stereo not drawn),89,n,n,n,n,n,n,36
CCCCC[n+]1ccn(C2=C([O-])c3ccccc3C(=O)/C2=N\S(=O)(=O)c2ccccc2)c1,100,n,n,n,n,n,n,52
CN(C(=O)[C@H]1O[C@@H](n2cnc(C(N)=O)n2)[C@H](O)[C@@H]1O)c1ccccc1,x,n,x,x,n,x,x,x
CCC(C)(C)n1nnnc1CN(Cc1cccs1)Cc1cc2cc(OC)ccc2[nH]c1=O,n,n,n,n,n,x,x,x
COc1cc(CN2C[C@@H](CO)O[C@@H](n3cnc4c(NC5CCC5)ncnc43)C2)cc(OC)c1OC,x,n,x,x,n,x,x,x
Cc1nc(-c2ccc([N+](=O)[O-])cc2)sc1C(=O)O,156,n,n,n,n,n,n,76
COc1ccccc1CNC(=O)c1c(N)n(CCCN2CCOCC2)c2nc3ccccc3nc12,x,n,x,x,n,n,x,x
Cc1cnc(NC(=O)c2ccc3c(c2)OCCO3)s1,n,n,n,n,n,x,x,x
COc1cccc(CN2CCCC(C(=O)N3CCCCC3)C2)c1 (stereo not drawn),n,n,n,n,n,n,x,x
CCc1nc2c(OCCn3cccc3)cccn2c1N(C)C(=O)c1ccccc1F,x,n,x,x,n,x,x,x
COc1ccccc1N(CC(O)COc1ccc(C)cc1)S(=O)(=O)c1ccccc1 (stereo not drawn),78,n,n,n,n,n,91,n
CN1c2ccccc2C(O)=C(C(=S)Nc2ccc(F)c(Cl)c2)S1(=O)=O,82,n,n,n,n,n,n,n
O=C1C=CC(=O)N1N(c1ccccc1)c1ccccc1,n,n,n,n,n,n,x,x
COc1cccc2sc(Nc3nc(-c4ccncc4)cs3)nc12,82,n,n,n,n,n,98,n
Cc1nc(N2CCN(c3ccccc3)CC2)nc2c1C(=O)CC(C)C2 (stereo not drawn),n,n,n,n,n,n,x,x
CC(=O)Nc1ccc(S(=O)(=O)N(C)Cc2ccccc2)cc1,n,n,n,n,n,n,x,x
COc1ccccc1C(=O)Nc1sc2c(c1C(N)=O)CCCC2,79,n,n,n,n,n,69,n
CC(C)[n+]1ccn(C2=C([O-])c3ccccc3C(=O)/C2=N\S(=O)(=O)c2ccccc2)c1,77,n,n,n,n,n,69,96
C[C@H](NC(=O)C1CCN(C(=O)[C@@H]2CCCN2C(=O)OC(C)(C)C)CC1)C(=O)NCc1ccc(F)cc1,x,n,x,x,n,x,x,x
Cc1cccc(-n2c3nc(=O)[nH]c(=O)c-3cc3cc([N+](=O)[O-])ccc32)c1,77,n,n,n,n,n,68,66
COc1cc(C(=O)N/N=C/c2ccc3c(c2)c2ccccc2n3C)ccc1O,x,n,x,x,n,n,x,x
CCOC(=O)C1=C(COC(=O)c2cc([N+](=O)[O-])ccc2Cl)NC(=O)NC1C (stereo not drawn),x,n,x,x,n,x,x,x
CCNc1c(C(=O)O)ccc2c1C(=O)c1ccccc1C2=O,97,n,n,n,n,n,n,18
